This is an account of results in ChEMBL document CHEMBL2069299, “Biologically active ester derivatives as potent inhibitors of the soluble epoxide hydrolase” (Bioorg Med Chem Lett, 2012).

Series [1] addresses T1, Bifunctional epoxide hydrolase 2 (Homo sapiens, UniProt P34913).
T1 sequence (P34913 whole entry): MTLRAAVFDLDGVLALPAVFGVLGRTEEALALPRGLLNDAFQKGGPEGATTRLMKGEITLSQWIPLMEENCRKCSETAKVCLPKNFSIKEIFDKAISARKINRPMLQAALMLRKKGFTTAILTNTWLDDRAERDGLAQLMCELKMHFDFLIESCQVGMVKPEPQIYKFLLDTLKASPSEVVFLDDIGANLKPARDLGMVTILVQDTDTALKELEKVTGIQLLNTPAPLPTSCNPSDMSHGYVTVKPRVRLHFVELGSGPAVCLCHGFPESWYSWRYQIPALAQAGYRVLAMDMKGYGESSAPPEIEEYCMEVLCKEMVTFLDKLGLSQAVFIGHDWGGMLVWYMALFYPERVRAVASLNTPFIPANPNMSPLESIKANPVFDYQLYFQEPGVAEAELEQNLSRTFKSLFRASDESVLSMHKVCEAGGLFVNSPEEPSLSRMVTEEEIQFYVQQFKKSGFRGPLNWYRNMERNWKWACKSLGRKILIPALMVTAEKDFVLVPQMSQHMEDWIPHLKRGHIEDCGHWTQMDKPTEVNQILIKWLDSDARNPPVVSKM
Put plainly: Inhibition of human soluble epoxide hydrolase pre-incubated for 5 mins at 30 degC before CMNPC fluorescent substrate addition by fluorimetric assay. In short, it runs like this: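 Recombinant-free detail not given; human sEH at 0.96 nM preincubated with inhibitor 5 min at 30°C in 25 mM Bis-Tris/HCl, pH 7.0, then fluorescent substrate added at 5 μM. Fluorescence read-out; IC50 reported as mean of three separate measurements, assay standard error stated as 10–20%.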

Series [2] in a line: Stability in human liver microsomes aunder NADPH generating system at 37 degC for 60 mins by LC-MS/MS method. The class given is ADME, Microsome. The settings on record: read-out: Stability. The procedure, abridged: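 Test compound incubated with 0.125 mg human liver microsomal protein plus NADPH-generating system, shaken 37°C for 60 min. Remaining parent quantified by LC-MS/MS and expressed as percent; acid metabolites also monitored. Mean of triplicate independent analyses.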
In general terms: Microsomes from liver hold many membrane-bound enzymes, among them those of drug oxidation.

The nature of series [3]: Solubility in water using 0.1 M pH 7.4 phosphate buffer by LC-MS/MS method. The class given is physicochemical. In short, it runs like this: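 Excess solid suspended in 0.1 M sodium phosphate buffer, pH 7.4; equilibrated by 1 h sonication then 24 h shaking; centrifuged. Supernatant analysed by LC-MS/MS, with amount calculated from a regression curve built for each compound from five standard solutions.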

Values after ≈ are worked out from the molar mass of the structure shown.

The IC50 is the concentration needed to halve the response being measured. Usually solubility stands for how much of the substance goes into solution per volume. Regarding `CCOCCOCC(OC(=O)CCCNC(=O)NC12CC3CC(CC(C3)C1)C2)c1ccccc1` (stereo not given), the IC50 in series [1] stood at 4 nM. In series [2], the remaining at 1 h is 14%. Moreover, the solubility in series [3] came to 89 µg/mL (≈ 188 µM).
In series [1], `CCCCC(C)OC(=O)CCCNC(=O)NC12CC3CC(CC(C3)C1)C2` (stereo not given) gave a half-maximal inhibitory concentration (IC50) of 4 nM.
For the compound `CCCCC(CC)OC(=O)CCCNC(=O)NC12CC3CC(CC(C3)C1)C2` (stereo not given), the IC50 in series [1] was found to be 4 nM. The remaining at 1 h in series [2] is 4%. The solubility in series [3] came out at 3 µg/mL (≈ 7.92 µM).
On to `CCCCC(C#N)OC(=O)CCCNC(=O)NC12CC3CC(CC(C3)C1)C2` (stereo not given), for which half-maximal inhibition in series [1] (IC50) required 12 nM.
`CCOCCOCCOC(=O)CCCNC(=O)NC12CC3CC(CC(C3)C1)C2` came in with an IC50 in series [1] of 67 nM. For the same compound, the remaining at 1 h in series [2] was found to be 10%. For the same compound, the solubility in series [3] worked out at 878 µg/mL (≈ 2210 µM).
In the case of `O=C(NC1CCCC(C(=O)O)C1)NC12CC3CC(CC(C3)C1)C2` (stereo not given), the midpoint of inhibition in series [1], the IC50, lay at 1160 nM. In addition, the remaining at 1 h in series [2] came to 95%.
`CCCCCOC(=O)C1CCCC(NC(=O)NC23CC4CC(CC(C4)C2)C3)C1` (stereo not given) gave an IC50 in series [1] of 2 nM.
For the compound `CCCCC(CC)OC(=O)C1CCCC(NC(=O)NC23CC4CC(CC(C4)C2)C3)C1` (stereo not given), the IC50 in series [1] was determined as 3 nM. In series [2], the remaining at 1 h was found to be 10%. Moreover, the solubility in series [3] stood at 1 µg/mL (≈ 2.39 µM).
On the same counts, the results for `CCOCCOCC(OC(=O)C1CCCC(NC(=O)NC23CC4CC(CC(C4)C2)C3)C1)c1ccccc1` (stereo not given) are 9 nM, 32% and 41 µg/mL (≈ 80 µM).
For `CCCCCOC(=O)CCCNC(=O)NC12CC3CC(CC(C3)C1)C2` the same measures were 10 nM, less than 1% and 2 µg/mL (≈ 5.71 µM).
Compound `O=C(O)CCCNC(=O)NC12CC3CC(CC(C3)C1)C2` gave an IC50 in series [1] of 684 nM. Also, the remaining at 1 h in series [2] is 97%.
